Laboratory results published in ChEMBL document CHEMBL3616402, “A novel series of indazole-/indole-based glucagon receptor antagonists” (Bioorg Med Chem Lett, 2015).
The source made the active and inactive calls. The calls are words filed in the database; no cut-off is given here.

Tests used:
Glucagon receptor [1] = biological target: T1, Glucagon receptor (Homo sapiens, UniProt P47871); experiment: Displacement of [125I]glucagon from human glucagon receptor expressed in CHO cell membranes
Summary of the method: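 Binding: displacement of [125I]glucagon from human GCGR in membranes prepared from a CHO cell line stably expressing hGCGR; IC50 reported in nM.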

Glucagon receptor [2] = biological target: T1, Glucagon receptor; experiment: Antagonist activity against human glucagon receptor expressed in CHO cells assessed as reduction in glucagon-induced cAMP production; format: functional, cell-based
[3] = biological target: T2, Gastric inhibitory polypeptide receptor (Homo sapiens, UniProt P48546); experiment: Antagonist activity against human glucose dependent insulinotropic peptide receptor by cAMP accumulation assay; format: functional
T2 sequence (P48546 whole entry): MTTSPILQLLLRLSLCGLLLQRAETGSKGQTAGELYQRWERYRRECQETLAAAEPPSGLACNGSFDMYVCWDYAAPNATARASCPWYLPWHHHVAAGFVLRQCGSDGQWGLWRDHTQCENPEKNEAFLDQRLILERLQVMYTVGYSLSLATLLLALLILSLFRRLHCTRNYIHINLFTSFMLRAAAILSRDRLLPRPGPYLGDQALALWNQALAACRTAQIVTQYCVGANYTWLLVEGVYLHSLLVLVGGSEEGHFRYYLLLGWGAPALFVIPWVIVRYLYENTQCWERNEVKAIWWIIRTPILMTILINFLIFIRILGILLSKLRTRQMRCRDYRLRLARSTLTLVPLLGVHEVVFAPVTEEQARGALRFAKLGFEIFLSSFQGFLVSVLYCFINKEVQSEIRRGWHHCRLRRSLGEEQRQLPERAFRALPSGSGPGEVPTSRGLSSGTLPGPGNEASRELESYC
Summary of the method: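 Selectivity counter-screen: cAMP production measured in CHO cells expressing human GIPR; IC50 (potency) determined.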

Homo sapiens = species on record: Homo sapiens; experiment: Selectivity index, ratio of IC50 for human glucose dependent insulinotropic peptide receptor to IC50 for human glucagon receptor
[4] = Plasma clearance in Wistar rat at 0.5 mg/kg, iv or 2 mg/kg, po; format: ADME, organism-based
Summary of the method: (§1)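 Wistar rats given 0.5 mg/kg iv and 2 mg/kg po; plasma concentration–time profiles used to derive plasma clearance, steady-state volume of distribution, half-life and dose-normalized AUC (µM·h·kg/mg).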

[5] = Volume of distribution at steady state in Wistar rat at 0.5 mg/kg, iv or 2 mg/kg, po; format: ADME, organism-based; conditions: in vivo, read-out: Vdss; summary of the method: as §1
[6] = Half life in Wistar rat at 0.5 mg/kg, iv or 2 mg/kg, po; format: ADME, organism-based; conditions: in vivo; summary of the method: as §1
Rattus norvegicus = experiment: Dose normalized AUC in Wistar rat at 0.5 mg/kg, iv or 2 mg/kg, po; format: ADME, organism-based; conditions: in vivo; summary of the method: as §1
[7] = Oral bio availability in Wistar rat 2 mg/kg; format: ADME, organism-based; conditions: in vivo
Summary of the method: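 Oral bioavailability from Wistar rats dosed 2 mg/kg po with 0.5 mg/kg iv reference dose; F (%) from plasma exposure.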

Mus musculus [8] = experiment: Reduction in glucagon-induced glucose excursion in glucagon receptor humanized mouse model of acute glucagon challenge model at 1 to 10 mg/kg, po dosed 1 hr before glucagon challenge; format: functional, organism-based
Summary of the method: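 hGCGR-humanized mice given compound orally at 1, 3 or 10 mg/kg one hour prior to IP glucagon (15 µg/kg); blood glucose followed as change from time 0.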

[9] = Drug level in glucagon-induced glucose excursion in glucagon receptor humanized mouse model of acute glucagon challenge model at 1 mg/kg, po dosed 1 hr before glucagon challenge and measured after 60 mins post dose; format: ADME, organism-based; conditions: in vivo, read-out: Drug uptake
Summary of the method: (§2)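 Glucagon-receptor-humanized (hGCGR) mice dosed orally at 1, 3 or 10 mg/kg one hour before IP glucagon challenge (15 µg/kg); drug level measured at 60 min.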

[10] = Drug level in glucagon-induced glucose excursion in glucagon receptor humanized mouse model of acute glucagon challenge model at 3 mg/kg, po dosed 1 hr before glucagon challenge and measured after 60 mins post dose; format: ADME, organism-based; conditions: in vivo, read-out: Drug uptake; summary of the method: as §2
[11] = Drug level in glucagon-induced glucose excursion in glucagon receptor humanized mouse model of acute glucagon challenge model at 10 mg/kg, po dosed 1 hr before glucagon challenge and measured after 60 mins post dose; format: ADME, organism-based; conditions: in vivo, read-out: Drug uptake; summary of the method: as §2
Mus musculus [12] = experiment: Reduction in blood glucose levels in glucagon receptor humanized ob/ob mouse acute model at 3 mg/kg, po after 1 to 6 hrs; format: functional, organism-based
Summary of the method: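 hGCGR ob/ob mice (N = 10–12 per group) dosed orally at 3 mg/kg at 0 h with food removed at 0 h; ambient blood glucose monitored over 6 h versus vehicle control, significance at each time point.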

[13] = Drug level in glucagon receptor humanized ob/ob mouse acute model at 3 mg/kg, po after 1 hrs; format: ADME, organism-based; conditions: in vivo, read-out: Drug uptake
[14] = Drug level in glucagon receptor humanized ob/ob mouse acute model at 3 mg/kg, po after 3 hrs; format: ADME, organism-based; conditions: in vivo, read-out: Drug uptake

T1 sequence (P47871 whole entry): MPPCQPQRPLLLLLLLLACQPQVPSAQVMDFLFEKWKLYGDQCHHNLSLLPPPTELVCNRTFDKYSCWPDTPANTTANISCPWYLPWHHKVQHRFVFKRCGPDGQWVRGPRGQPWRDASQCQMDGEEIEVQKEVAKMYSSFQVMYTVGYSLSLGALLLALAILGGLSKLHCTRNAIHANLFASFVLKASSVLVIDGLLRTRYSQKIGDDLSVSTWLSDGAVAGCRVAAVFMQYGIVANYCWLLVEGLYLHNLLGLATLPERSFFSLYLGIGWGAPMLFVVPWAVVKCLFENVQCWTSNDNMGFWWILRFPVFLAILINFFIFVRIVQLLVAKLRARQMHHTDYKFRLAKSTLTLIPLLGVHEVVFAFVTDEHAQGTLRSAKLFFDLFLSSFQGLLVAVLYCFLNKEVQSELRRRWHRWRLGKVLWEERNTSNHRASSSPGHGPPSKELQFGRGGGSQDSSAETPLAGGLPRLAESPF

## COc1ccc(C(F)(F)F)cc1-c1nn(C(C)c2ccc(C(=O)NCCC(=O)O)cc2)c2cc(-c3ccc(C)cc3)ccc12 (configuration not stated)
Glucagon receptor [1]
  IC50: 2.6 nM
Glucagon receptor [2]
  IC50: 7.6 nM
[3]
  IC50: 1300 nM
Homo sapiens
  Ratio IC50: 170
[4]
  clearance: 6.3 mL/min/kg
[5]
  Vd: 0.65 L/kg
[6]
  half-life: 1.5 h
Rattus norvegicus
  AUC/dose: 2 µM·kg·h/mg
[7]
  bioavailability: 44%
Mus musculus [8]
  inhibition: Active
[9]
  concentration at 1 h: 180 nM
[10]
  concentration at 1 h: 500 nM
[11]
  concentration at 1 h: 2540 nM
Mus musculus [12]
  inhibition: Active
[13]
  concentration at 1 h: 400 nM
[14]
  concentration at 3 h: 280 nM

## CCCCC(c1ccc(C(=O)NCCC(=O)O)cc1)n1nc(-c2cc(C(F)(F)F)ccc2OC)c2ccc(-c3ccc(OC)cc3)cc21 (configuration not stated)
Glucagon receptor [1]
  IC50: 1.9 nM
Glucagon receptor [2]
  IC50: 14 nM
[3]
  IC50: 1100 nM
Homo sapiens
  Ratio IC50: 79
[4]
  clearance: 1.7 mL/min/kg
[5]
  Vd: 0.67 L/kg
[6]
  half-life: 6.4 h
Rattus norvegicus
  AUC/dose: 4 µM·kg·h/mg
[7]
  bioavailability: 27%

## CCCCC(c1ccc(C(=O)NCCC(=O)O)cc1)n1nc(-c2cc(C(F)(F)F)ccc2OC)c2ccc(-c3ccc(OC(F)(F)F)cc3)cc21 (configuration not stated)
Glucagon receptor [1]
  IC50: 0.8 nM
Glucagon receptor [2]
  IC50: 8 nM
[3]
  IC50: 750 nM
Homo sapiens
  Ratio IC50: 94
[4]
  clearance: 7.5 mL/min/kg
[5]
  Vd: 0.72 L/kg
[6]
  half-life: 4.7 h
Rattus norvegicus
  AUC/dose: 0.3 µM·kg·h/mg
[7]
  bioavailability: 9%

## CCCC(c1ccc(C(=O)NCCC(=O)O)cc1)n1nc(-c2cc(C(F)(F)F)ccc2OC)c2ccc(-c3ccc(OC(F)(F)F)cc3)cc21 (configuration not stated)
Glucagon receptor [1]
  IC50: 1 nM
Glucagon receptor [2]
  IC50: 5.6 nM
[3]
  IC50: 1400 nM
Homo sapiens
  Ratio IC50: 250
[4]
  clearance: 2.2 mL/min/kg
[5]
  Vd: 1.3 L/kg
[6]
  half-life: 9.7 h
Rattus norvegicus
  AUC/dose: 2 µM·kg·h/mg
[7]
  bioavailability: 19%

## CCCCC(c1ccc(C(=O)NCCC(=O)O)cc1)n1nc(-c2cc(C(F)(F)F)ccc2OC)c2ccc(-c3ccc(C)cc3)cc21 (configuration not stated)
Glucagon receptor [1]
  IC50: 2.6 nM
Glucagon receptor [2]
  IC50: 6.6 nM
[3]
  IC50: 1000 nM
Homo sapiens
  Ratio IC50: 150
[4]
  clearance: 3.9 mL/min/kg
[5]
  Vd: 1 L/kg
[6]
  half-life: 4 h
Rattus norvegicus
  AUC/dose: 1.2 µM·kg·h/mg
[7]
  bioavailability: 17%
